Assays:
[1] = Kinetic parameter KM (nM) for the MAO-B catalyzed oxidation of the compound.; format: ADME
Outline: (§1)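 Compound at 0.05-2.5 mM in 100 mM phosphate pH 7.4 was equilibrated 2 min at 37 °C, then 0.05 unit of purified beef liver MAO-B was added. Initial rates were followed by the rise in absorbance of the dihydropyridinium product. KM and Vmax came from Lineweaver-Burk plots. One unit converts 1 μmol benzylamine per min.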

[2] = Kinetic parameter Vmax (nm/min/unit of MAO-B) for the MAO-B catalyzed oxidation of the compound.; format: ADME; outline: as §1
[3] = target: T1, Amine oxidase [flavin-containing] B (Bos taurus, UniProt P56560); assay: Monoamine oxidase B Inactivation property expressed as inactivation constant (K inact).
T1 sequence (P56560 whole entry): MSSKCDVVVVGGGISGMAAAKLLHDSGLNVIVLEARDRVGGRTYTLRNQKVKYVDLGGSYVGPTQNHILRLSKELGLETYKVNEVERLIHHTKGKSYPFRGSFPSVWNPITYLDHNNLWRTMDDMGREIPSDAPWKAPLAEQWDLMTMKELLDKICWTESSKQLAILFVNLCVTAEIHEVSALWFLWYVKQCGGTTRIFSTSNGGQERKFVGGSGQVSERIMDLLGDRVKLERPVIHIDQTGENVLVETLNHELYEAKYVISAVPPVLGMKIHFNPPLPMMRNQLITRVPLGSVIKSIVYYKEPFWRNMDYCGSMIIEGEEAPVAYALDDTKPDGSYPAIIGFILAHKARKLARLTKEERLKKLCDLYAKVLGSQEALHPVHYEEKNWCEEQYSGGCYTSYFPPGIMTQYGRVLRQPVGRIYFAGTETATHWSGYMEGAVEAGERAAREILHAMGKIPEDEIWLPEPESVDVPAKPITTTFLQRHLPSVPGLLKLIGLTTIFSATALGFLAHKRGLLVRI

[4] = target: T1, Amine oxidase [flavin-containing] B; assay: Inhibitory constant against monoamine Oxidase(MAO-B).
[5] = target: T1, Amine oxidase [flavin-containing] B; assay: MAO-B Inactivation property expressed as inactivation constant (K inact).
[6] = target: T1, Amine oxidase [flavin-containing] B; assay: Monoamine oxidase B Inactivation property expressed as inactivation constant (K inact) was determined at a concentration of 300-1500 uM
[7] = target: T1, Amine oxidase [flavin-containing] B; assay: Inhibitory constant against monoamine Oxidase(MAO-B) was determined at a concentration of 300-1500 uM
[8] = target: T1, Amine oxidase [flavin-containing] B; assay: Monoamine oxidase B Inactivation property expressed as inactivation constant (K inact); Not active
[9] = target: T1, Amine oxidase [flavin-containing] B; assay: Inhibitory constant against monoamine Oxidase (MAO-B); Not active
[10] = target: T1, Amine oxidase [flavin-containing] B; assay: MAO-B Inactivation property expressed as inactivation constant (K inact) was determined at a concentration of 50-100 uM
[11] = target: T1, Amine oxidase [flavin-containing] B; assay: Inhibitory constant against monoamine Oxidase(MAO-B) was determined at a concentration of 50-100 uM

| Ki [4] [µM] | SMILES | Km [1] [µM] | Vmax [2] | kinact [3] [s⁻¹] | also measured |
| --- | --- | --- | --- | --- | --- |
| 330 | C=CC1=CCN(C)CC1 | 80 | 190 | 0.00133 | – |
| 820 | CN1CC=C(C#Cc2ccccc2)CC1 | – | – | – | kinact [5]: 0.00533 s⁻¹ |
| – | CCCN1CC=C(c2ccccc2)CC1 | 2000 | 7 | – | kinact [6]: 0.001 s⁻¹; Ki [7]: 5000 µM |
| – | CN1CC=C(c2ccccc2)CC1 | 390 | 204 | – | – |
| – | C1=C(c2ccccc2)CCN(C2CCC2)C1 | – | – | – | kinact [8]: Not Active; Ki [9]: Not Active |
| 154 | C#CC1=CCN(C)CC1 | 861 | 684 | – | kinact [5]: 0.000833 s⁻¹ |
| – | C#CCN1CC=C(c2ccccc2)CC1 | – | – | – | kinact [10]: 0.004 s⁻¹; Ki [11]: 172 µM |

| SMILES | Ki [4] [µM] | Km [1] [µM] | Vmax [2] | kinact [3] [s⁻¹] | also measured |
| --- | --- | --- | --- | --- | --- |
| C1=C(c2ccccc2)CCN(C2CCCC2)C1 | 173 | – | – | 0.00075 | – |
| C=CCN1CC=C(c2ccccc2)CC1 | 268 | – | – | 0.000483 | – |

— ChEMBL document CHEMBL1125347, “Synthesis of novel MPTP analogs as potential monoamine oxidase B (MAO-B) inhibitors” (J Med Chem, 1992)
